ChEMBL document CHEMBL5252510, “A Novel Potent Oral Series of VEGFR2 Inhibitors Abrogate Tumor Growth by Inhibiting Angiogenesis” (J Med Chem, 2016)
Calls of active or inactive are those of the source. The calls are words filed in the database; no cut-off is given here.

Assays:
[1] = biological target: Fibroblast growth factor receptor 3 (Homo sapiens) (UniProt P22607); assay: Inhibition of human recombinant GST-fused FGFR3 expressed in baculovirus expression system using poly-Glu-Tyr (4:1) as substrate measured after 10 mins in presence of gamma-[33P]-ATP by scintillation counting analysis
Method in brief: (§1)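 GST-fused kinase domains were expressed in baculovirus and purified on glutathione-Sepharose. 10 min at ambient temperature, stopped with EDTA. Filter binding and scintillation counting. IC50 by linear regression of percent inhibition.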

BaF3 [2] = assay: Antiproliferative activity against mouse BaF3 cells expressing Tel-FGFR3 assessed as cell growth inhibition measured after 72 hrs by Alamar Blue assay; settings: BaF3, 72 h
BaF3 [3] = assay: Antiproliferative activity against mouse BaF3 cells expressing NPM-ALK assessed as cell growth inhibition measured after 72 hrs by Alamar Blue assay; settings: BaF3, 72 h
BaF3 [4] = assay: Antiproliferative activity against mouse BaF3 cells expressing FLT3-ITD assessed as cell growth inhibition measured after 72 hrs by Alamar Blue assay; settings: BaF3, 72 h
[5] = biological target: Hepatocyte growth factor receptor (Homo sapiens) (UniProt P08581); assay: Inhibition of human recombinant GST-fused c-MET expressed in baculovirus expression system using poly-Glu-Tyr (4:1) as substrate measured after 10 mins in presence of gamma-[33P]-ATP by scintillation counting analysis; method in brief: as §1
BaF3 [6] = assay: Antiproliferative activity against mouse BaF3 cells expressing Tel-IGF-1R assessed as cell growth inhibition measured after 72 hrs by Alamar Blue assay; settings: BaF3, 72 h
BaF3 [7] = assay: Antiproliferative activity against mouse BaF3 cells expressing Trp-MET assessed as cell growth inhibition measured after 72 hrs by Alamar Blue assay; settings: BaF3, 72 h
BaF3 [8] = assay: Antiproliferative activity against mouse BaF3 cells assessed as cell growth inhibition measured after 72 hrs by Alamar Blue assay; settings: BaF3, 72 h
BaF3 [9] = assay: Antiproliferative activity against mouse BaF3 cells expressing Bcr-ABL assessed as cell growth inhibition measured after 72 hrs by Alamar Blue assay; settings: BaF3, 72 h
BaF3 [10] = assay: Antiproliferative activity against mouse BaF3 cells expressing KIT D816V mutant assessed as cell growth inhibition measured after 72 hrs by Alamar Blue assay; settings: BaF3, 72 h
[11] = biological target: Cyclin-dependent kinase 1 (Homo sapiens) (UniProt P06493); assay: Inhibition of human recombinant GST-fused CDK1 expressed in baculovirus expression system using poly-Glu-Tyr (4:1) as substrate measured after 10 mins in presence of gamma-[33P]-ATP by scintillation counting analysis; method in brief: as §1
BaF3 [12] = assay: Antiproliferative activity against mouse BaF3 cells expressing ERBB2 V659E mutant assessed as cell growth inhibition measured after 72 hrs by Alamar Blue assay; settings: BaF3, 72 h
BaF3 [13] = assay: Antiproliferative activity against mouse BaF3 cells expressing PTC3-RET assessed as cell growth inhibition measured after 72 hrs by Alamar Blue assay; settings: BaF3, 72 h
BN472 cell [14] = assay: Antitumor activity against rat BN472 cell implanted in Brown-Norway rat assessed as reduction in perfused blood vessels at 100 mg/kg, po qd measured upto 14 days by Ki67 staining based microscopic analysis; format: functional, organism-based; settings: time <= 14.0 day, in the assay text read “Hoechst dye staining” for “Ki67 staining”
Method in brief: (§2)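 BN472-bearing Brown-Norway rats dosed orally; Hoechst dye i.v. shortly before sacrifice to mark perfused vessels; tumors cryosectioned at 10 micron, blocked in 10 % goat serum/0.1 % Triton X-100, stained with rabbit anti-Ki67 (1:200) or anti-caspase 3 (1:10) and fluorescent secondary antibodies; fluorescence microscopy.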

BN472 cell [15] = assay: Antitumor activity against rat BN472 cell implanted in Brown-Norway rat assessed as reduction in perfused blood vessels at 100 mg/kg, po qd measured upto 14 days by Hoechst staining based microscopic analysis; format: functional, organism-based; settings: time <= 14.0 day; method in brief: as §2
Mus musculus [16] = organism: Mus musculus; assay: Antiangiogenic activity in C57BL/6jNpa mouse harbouring mouse B16-BL6 cells assessed as reduction in K-trans level by measuring T/C ratio measured after 3 days by DCE-MRI assay; format: functional; settings: time 3 day
Method in brief: (§3)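 C57BL/6JNpa mice bearing B16/BL6 cervical lymph-node metastases, at least 8 per group, anaesthetized and given contrast agent; DCE-MRI Ktrans and iAUEC (permeability) and Vp (plasma volume) measured before and again after daily treatment; change per mouse recorded, mean ± SEM, one-way ANOVA with Holm-Sidak comparisons versus vehicle.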

HUVEC [17] = assay: Antiproliferative activity against VEGF-stimulated HUVEC cells assessed as cell growth inhibition measured after 24 hrs by BrdUrd incorporation based spectrophotometric analysis; settings: Homo sapiens
Mus musculus [18] = organism: Mus musculus; assay: Antiangiogenic activity in C57BL/6jNpa mouse harbouring mouse B16-BL6 cells assessed as reduction in tumor plasma volume measured after 3 days by DCE-MRI assay relative to control; format: functional; parameters: scale not given: the % may be the effect or the level left; settings: time 3 day; method in brief: as §3
BN472 cell [19] = assay: Induction of apoptosis in rat BN472 cell implanted in Brown-Norway rat assessed as effect on caspase 3 level at 100 mg/kg, po qd measured upto 14 days by microscopic analysis; format: functional, organism-based; settings: time <= 14.0 day
Method in brief: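 BN472 fragments were grown in mammary fat pads of female Brown-Norway rats and dosed orally for 14 days. Hoechst dye was given i.v. 2 min before sacrifice. Excised tumors were cut as 10 micron frozen sections, blocked with 10 % normal goat serum/0.1 % Triton X-100 and stained with rabbit anti-rat caspase 3 (1:10), then a TRITC or FITC secondary. Read by fluorescence microscopy.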

B16-BL6 [20] = assay: Antitumor activity against mouse B16-BL6 cells implanted in C57BL/6jNpa mouse assessed as metastatic tumor growth inhibition at 100 mg/kg, po qd administered started on day 7 post implantation measured after 21 days relative to control; format: functional, organism-based; settings: time 7-21 day
Method in brief: (§4)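 Female C57BL/6JNpa mice, 50000 B16/BL6 cells intradermally in both ear pinnae; primary tumor area (mm²) imaged days 7, 14, 21; randomized day 7 into groups of 5-6, oral dosing in PEG200 or PEG300 vehicle daily (or every 2 days) for 14 days; day 21 cervical lymph nodes weighed, metastasis lysates assayed for TIE-2 by ELISA; T/C ratios.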

Mus musculus [21] = organism: Mus musculus; assay: Antiangiogenic activity in C57BL/6jNpa mouse harbouring mouse B16-BL6 cells assessed as reduction in K-trans level measured after 3 days by DCE-MRI assay relative to control; format: functional; parameters: scale not given: the % may be the effect or the level left; settings: time 3 day; method in brief: as §3
BaF3 [22] = assay: Antiproliferative activity against mouse BaF3 cells expressing Tel-PDGFRbeta assessed as cell growth inhibition measured after 72 hrs by Alamar Blue assay; settings: BaF3, 72 h
B16-BL6 [23] = assay: Antitumor activity against mouse B16-BL6 cells implanted in C57BL/6jNpa mouse assessed as primary tumor growth inhibition at 100 mg/kg, po qd administered started on day 7 post implantation measured after 21 days relative to control; format: functional, organism-based; settings: time 7-21 day; method in brief: as §4
HUVEC [24] = assay: Antiproliferative activity against bFGF-stimulated HUVEC cells assessed as cell growth inhibition measured after 24 hrs by BrdUrd incorporation based spectrophotometric analysis; settings: Homo sapiens
Mus musculus [25] = organism: Mus musculus; assay: Antiangiogenic activity in C57BL/6jNpa mouse harbouring mouse B16-BL6 cells assessed as reduction in tumor plasma volume by measuring T/C ratio measured after 3 days by DCE-MRI assay; format: functional; settings: time 3 day; method in brief: as §3
Mus musculus [26] = organism: Mus musculus; assay: Antiangiogenic activity in C57BL/6jNpa mouse harbouring mouse B16-BL6 cells assessed as reduction in iAUEC level by measuring T/C ratio measured after 3 days by DCE-MRI assay; format: functional; settings: time 3 day; method in brief: as §3
B16-BL6 [27] = assay: Antitumor activity against mouse B16-BL6 cells implanted in C57BL/6jNpa mouse assessed as primary tumor growth inhibition by measuring T/C ratio at 100 mg/kg, po qd administered started on day 7 post implantation measured after 21 days; format: functional; settings: time 7-21 day; method in brief: as §4
B16-BL6 [28] = assay: Antitumor activity against mouse B16-BL6 cells implanted in C57BL/6jNpa mouse assessed as metastatic tumor growth inhibition by measuring T/C ratio at 100 mg/kg, po qd administered started on day 7 post implantation measured after 21 days relative to control; format: functional; settings: time 7-21 day; method in brief: as §4
Mus musculus [29] = organism: Mus musculus; assay: Antiangiogenic activity in C57BL/6jNpa mouse harbouring mouse B16-BL6 cells assessed as reduction in iAUEC level measured after 3 days by DCE-MRI assay relative to control; format: functional; parameters: scale not given: the % may be the effect or the level left; settings: time 3 day; method in brief: as §3
Mus musculus [30] = assay: Anti-angiogenesis activity in FVB mouse model assessed as inhibition of VEGF-induced tissue weight at 50 mg/kg, po qd treated for 4 to 6 hrs prior to chamber implantation and continuing for 4 days measured after 24 hrs post last dose; format: functional, organism-based; settings: time 5.0 day
Method in brief: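 Chamber model in female FVB mice: VEGF (2 μg/mL) agar/heparin chambers s.c. in flank, oral dosing once daily starting 4-6 h before implantation and continuing 4 days; vascularized tissue harvested and weighed 24 h after final dose; 6 mice per group.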

[31] = biological target: T1, Vascular endothelial growth factor receptor 2 (Homo sapiens, UniProt P35968); assay: Inhibition of human recombinant GST-fused VEGFR2 kinase domain transphosphorylation expressed in baculovirus expression system using poly-Glu-Tyr (4:1) as substrate measured after 10 mins in presence of gamma-[33P]-ATP by scintillation counting analysis
[32] = biological target: T1, Vascular endothelial growth factor receptor 2; assay: Inhibition of VEGF-induced human VEGFR2 autophosphorylation transfected in CHO cells measured after 2 hrs by chemiluminescence assay; format: cell-based

In the case of `CNC(=O)c1cc(Oc2ccc(NC(=O)Nc3ccc(Cl)c(C(F)(F)F)c3)cc2)ccn1` [SORAFENIB], the inhibition [1] is reported as “Active”, the IC50 (BaF3 [2]) is reported as 2.46 µM and the IC50 (BaF3 [3]) is reported as 1.01 µM. The IC50 (BaF3 [4]) was 0.012 µM, the inhibition [5] was “Active” and the IC50 (BaF3 [6]) was 3.68 µM. It also gave an IC50 (BaF3 [7]) of 7.4 µM, an IC50 (BaF3 [8]) of over 10 µM and an IC50 (BaF3 [9]) of 5.82 µM. For the same compound, the IC50 (BaF3 [10]) was 2.8 µM, the inhibition [11] was “Active” and the IC50 (BaF3 [12]) was 4.21 µM. It also gave an IC50 (BaF3 [13]) of 0.078 µM.
With `Clc1ccc(Nc2nnc(Cc3ccncc3)c3ccccc23)cc1.O=C(O)CCC(=O)O` the Activity (BN472 cell [14]) was “Active”, the Activity (BN472 cell [15]) was “Active” and the IC50 (BaF3 [2]) was over 10 µM. The IC50 (BaF3 [3]) was over 10 µM, the T/C (Mus musculus [16]) was 0.49 and the IC50 (BaF3 [4]) was over 10 µM. The IC50 (BaF3 [6]) was over 10 µM, the IC50 (BaF3 [7]) was over 10 µM and the IC50 (BaF3 [8]) was over 10 µM. The IC50 (HUVEC [17]) was 0.0071 µM, the Activity (Mus musculus [18]) was 33% and the IC50 (BaF3 [9]) was over 10 µM. For the same compound, the Activity (BN472 cell [19]) was “Active”, the Activity (B16-BL6 [20]) was “Active” and the IC50 (BaF3 [10]) was over 10 µM. It also gave an Activity (Mus musculus [21]) of 51%, an IC50 (BaF3 [22]) of 0.076 µM and an IC50 (BaF3 [12]) of over 10 µM. For the same compound, the Activity (B16-BL6 [23]) was “Active”, the IC50 (HUVEC [24]) was over 3 µM and the T/C (Mus musculus [25]) was 0.67. The T/C (Mus musculus [26]) was 0.61, the T/C (B16-BL6 [27]) was 0.44 and the T/C (B16-BL6 [28]) was 0.34. The Activity (Mus musculus [29]) was 33% and the IC50 (BaF3 [13]) was over 10 µM.
For `Cc1[nH]c(/C=C2\C(=O)Nc3ccccc32)c(C)c1CCC(=O)O`, the Activity (Mus musculus [30]) was “Active”.
Work on `CCN1CCN(Cc2ccc(NC(=O)Nc3ccc(Oc4cc(NC)ncn4)cc3)cc2C(F)(F)F)CC1` [AST-487] yielded an IC50 [31] of 0.003 µM and an IC50 [32] of 0.23 µM.
